From ChEMBL document CHEMBL2057168, “(1aR,5aR)1a,3,5,5a-Tetrahydro-1H-2,3-diaza-cyclopropa[a]pentalene-4-carboxylic acid (MK-1903): a potent GPR109a agonist that lowers free fatty acids in humans” (J Med Chem, 2012)
The source made the active and inactive calls. No cut-off for these calls is given here.

How the values were obtained:
[1] = Cmax in human at 150 mg, po TID administered on day 1 followed by 2-days wash out period after which dosing continued up to day 11 measured on day 11; type: ADME, organism-based; parameters: dose 150 mg, route oral; settings: in vivo
Procedure, shortened: (§1)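 Healthy male volunteers took part in a double-blind, randomized, placebo-controlled dose-escalation study, with cohorts of 8 (6 on drug, 2 on placebo). Each subject got an oral dose on day 1, then a 2-day washout, then dosing on days 4–11. The 200 mg qd group was titrated over days 1–4. Venous plasma was sampled predose and 0.5–12 h postdose on days 1, 4 and 11, and predose on days 5–10 for troughs.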

[2] = Volume of distribution in rhesus monkey; type: ADME, organism-based, Macaca mulatta; settings: in vivo
[3] = Cmax in human at 100 mg, po BID administered on day 1 followed by 2-day wash out period after which dosing continued up to day 11 measured on day 1; type: ADME, organism-based; parameters: dose 100 mg, route oral; settings: in vivo
Procedure, shortened: (§2)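 Double-blind, placebo-controlled, randomized dose-escalation study in healthy male volunteers, six cohorts of eight (six active, two placebo). Oral dose on day 1, two-day washout, then dosing days 4–11; the 200 mg qd cohort was titrated over days 1–4. Venous blood taken predose and at 0.5–12 h on days 1, 4 and 11; plasma drug measured. τ 12 h (bid), 24 h (qd), 8 h (tid), 6 h (qid).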

[4] = AUC (0 to 8 hrs) in human at 150 mg, po TID administered on day 1 followed by 2-days wash out period after which dosing continued up to day 11 measured on day 4; type: ADME, organism-based; parameters: time < 8 hr, dose 150 mg, route oral; settings: plasma; procedure, shortened: as §2
Homo sapiens [5] = experiment: Cmin in human at 50 mg, po BID administered on day 1 followed by 2-day wash out period after which dosing continued up to day 11 measured on day 1 at 12 hrs; type: ADME, organism-based; settings: in vivo, BLD = below limit of detection; procedure, shortened: as §1
[6] = Terminal half life in mouse; type: ADME, organism-based; settings: in vivo, read-out: beta t1/2 (converted)
[7] = Cmin in human at 150 mg, po TID administered on day 1 followed by 2-days wash out period after which dosing continued up to day 11 measured on day 1 at 8 hrs; type: ADME, organism-based; settings: in vivo, read-out: Cmin; procedure, shortened: as §1
Canis familiaris = experiment: Dose normalized AUC in po dosed dog; type: ADME, organism-based, Canis lupus familiaris; settings: in vivo
[8] = Tmax in human at 150 mg, po TID administered on day 1 followed by 2-days wash out period after which dosing continued up to day 11 measured on day 11; type: ADME, organism-based; settings: in vivo
Procedure, shortened: (§3)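 Double-blind, placebo-controlled, randomized multiple oral dose study in healthy male volunteers (cohorts of eight; six active, two placebo). Dose given on day 1, then a two-day washout, then dosing days 4–11; for the QD arm, subjects were titrated over days 1–4. Venous plasma sampled predose and 0.5, 1, 1.5, 2, 4, 6, 8, 10, 12 h postdose on days 1, 4 and 11. Tmax reported as median (min–max).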

[9] = Terminal half life in dog; type: ADME, organism-based, Canis lupus familiaris; settings: in vivo, read-out: beta t1/2 (converted)
[10] = Apparent half life in human at titreated po dose administered from day 1 to 4 followed by 200 mg, po QD administered up to day 11 measured on day 11; type: ADME, organism-based; settings: in vivo, read-out: t1/2(app) (converted); procedure, shortened: as §2
[11] = Plasma clearance in dog; type: ADME, organism-based, Canis lupus familiaris
[12] = Cmin in human at 175 mg, po QID administered on day 1 followed by 2-days wash out period after which dosing continued up to day 11 measured on day 1 at 6 hrs; type: ADME, organism-based; settings: in vivo, read-out: Cmin; procedure, shortened: as §1
[13] = Tmax in human at 50 mg, po BID administered on day 1 followed by 2-day wash out period after which dosing continued up to day 11 measured on day 1; type: ADME, organism-based; settings: in vivo; procedure, shortened: as §3
[14] = AUC (0 to 6 hrs) in human at 175 mg, po QID administered on day 1 followed by 2-days wash out period after which dosing continued up to day 11 measured on day 1; type: ADME, organism-based; parameters: time < 6 hr, dose 175 mg, route oral; settings: plasma; procedure, shortened: as §2
[15] = Blood clearance in mouse; type: ADME, organism-based; settings: whole blood
Procedure, shortened: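 Pharmacokinetics across species; for mice, clearance determined in blood rather than plasma following dosing.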

[16] = AUC (0 to 12 hrs) in human at 50 mg, po BID administered on day 1 followed by 2-day wash out period after which dosing continued up to day 11 measured on day 11; type: ADME, organism-based; parameters: dose 50 mg, time < 12 hr, route oral; settings: plasma; procedure, shortened: as §2
Homo sapiens [17] = experiment: Antidyslipedic activity in human assessed as decrease in free fatty acid level at 50 to 200 mg, po administered as a single dose measured after 8 hrs relative to placebo control; type: functional, organism-based
[18] = AUC (0 to 24 hrs) in human at titreated po dose administered from day 1 to 4 followed by 200 mg, po QD administered up to day 11 measured on day 4; type: ADME, organism-based; parameters: dose 200 mg, time < 24 hr, route oral; settings: plasma; procedure, shortened: as §2
[19] = Plasma clearance in rhesus monkey; type: ADME, organism-based, Macaca mulatta
[20] = Apparent half life in human at 150 mg, po BID administered on day 1 followed by 2-day wash out period after which dosing continued up to day 11 measured on day 11; type: ADME, organism-based; settings: in vivo, read-out: t1/2(app) (converted); procedure, shortened: as §2
Homo sapiens [21] = experiment: Toxicity in dyslipedimc patient assessed as flushing at 150 mg administered TID during four week study; type: organism-based; settings: in vivo
[22] = AUC (0 to 8 hrs) in human at 150 mg, po TID administered on day 1 followed by 2-days wash out period after which dosing continued up to day 11 measured on day 1; type: ADME, organism-based; parameters: time < 8 hr, dose 150 mg, route oral; settings: plasma
Procedure, shortened: (§4)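 Healthy male volunteers, double-blind placebo-controlled randomized dose escalation; cohorts of eight (six active, two placebo). Oral dose on day 1, two-day washout, then dosing days 4–11. Venous blood predose and 0.5, 1, 1.5, 2, 4, 6, 8, 10, 12 h postdose on days 1, 4 and 11 for plasma drug; dosing interval (τ) 12 h for BID, 8 h for TID; Ctrough taken at end of interval.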

Mus musculus = experiment: Dose normalized AUC in po dosed mouse; type: ADME, organism-based; settings: in vivo
Homo sapiens [23] = experiment: Toxicity in human assessed as occurrence of flushing at 5 to 200 mg, po administered as single dose; type: organism-based; settings: in vivo
[24] = Cmax in human at 100 mg, po BID administered on day 1 followed by 2-day wash out period after which dosing continued up to day 11 measured on day 11; type: ADME, organism-based; parameters: dose 100 mg, route oral; settings: in vivo; procedure, shortened: as §2
[25] = Cmin in human at 100 mg, po BID administered on day 1 followed by 2-day wash out period after which dosing continued up to day 11 measured on day 11 at 12 hrs; type: ADME, organism-based; settings: in vivo, read-out: Cmin; procedure, shortened: as §4
Homo sapiens [26] = experiment: Toxicity in human assessed as occurrence of flushing administered as single dose; type: organism-based; settings: in vivo
Procedure, shortened: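 Healthy volunteers scored subject-reported flushing with a flushing symptoms questionnaire after single oral doses and during repeat divided daily dosing.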

[27] = Volume of distribution in mouse; type: ADME, organism-based; settings: in vivo
[28] = Cmin in human at 50 mg, po BID administered on day 1 followed by 2-day wash out period after which dosing continued up to day 11 measured on day 11 at 12 hrs; type: ADME, organism-based; settings: in vivo, read-out: Cmin; procedure, shortened: as §1
[29] = Tmax in human at 50 mg, po BID administered on day 1 followed by 2-day wash out period after which dosing continued up to day 11 measured on day 4; type: ADME, organism-based; settings: in vivo; procedure, shortened: as §3
[30] = Cmin in human at 100 mg, po BID administered on day 1 followed by 2-day wash out period after which dosing continued up to day 11 measured on day 1 at 12 hrs; type: ADME, organism-based; settings: in vivo, read-out: Cmin; procedure, shortened: as §1
[31] = Cmax in human at 50 mg, po BID administered on day 1 followed by 2-day wash out period after which dosing continued up to day 11 measured on day 1; type: ADME, organism-based; parameters: dose 50 mg, route oral; settings: in vivo; procedure, shortened: as §1

O=C(O)c1n[nH]c2c1C[C@H]1C[C@@H]21 showed a Cmax [1] of 44.9 nM, a Vd [2] of 0.21 L/kg and a Cmax [3] of 31.5 nM. For the same compound, the AUC at 8 h [4] was 0.0885 µM·h, the Cmin (Homo sapiens [5]) was “BLD” and the half-life [6] was 8.7 h. The concentration at 8 h [7] was 0.869 nM, the AUC/dose (Canis familiaris) was 33.3 µM·kg·h/mg and the Tmax [8] was 1 h. The half-life [9] was 3.4 h, the half-life [10] was 4.6 h and the clearance [11] was 3.1 mL/min/kg. The concentration at 6 h [12] was 4.01 nM, the Tmax [13] was 1 h and the AUC at 6 h [14] was 0.13 µM·h. For the same compound, the clearance [15] was 10 mL/min/kg, the AUC at 12 h [16] was 0.0254 µM·h and the Activity (Homo sapiens [17]) was “inactive”. The AUC at 24 h [18] was 0.114 µM·h, the clearance [19] was 5.1 mL/min/kg and the half-life [20] was 8.9 h. The Activity (Homo sapiens [21]) was “Non-toxic”, the AUC at 8 h [22] was 0.102 µM·h and the AUC/dose (Mus musculus) was 4.1 µM·kg·h/mg. The Activity (Homo sapiens [23]) was “Toxic”, the Cmax [24] was 32.5 nM and the concentration at 12 h [25] was 0.104 nM. The Activity (Homo sapiens [26]) was “Dose-dependent effect”, the Vd [27] was 0.75 L/kg and the concentration at 12 h [28] was 0.045 nM. For the same compound, the Tmax [29] was 1.25 h, the concentration at 12 h [30] was 0.124 nM and the Cmax [31] was 12.3 nM.
